Paper PMC6706283 (Bioorganic & medicinal chemistry, 2019)
Entries after “also recorded” stand apart in the source; their conditions may differ. Like-named read-outs stand apart in the source and are kept apart here.

Legend:
PAR1 [1] = target: T1, PAR1 (Homo sapiens, UniProt P25116); assay: intracellular calcium mobilization; format: cell-based; conditions: for activity in the iCa2+ assay (in words): EA.hy926 cells, TFLLRN-NH2
T1 sequence (P25116 22-425): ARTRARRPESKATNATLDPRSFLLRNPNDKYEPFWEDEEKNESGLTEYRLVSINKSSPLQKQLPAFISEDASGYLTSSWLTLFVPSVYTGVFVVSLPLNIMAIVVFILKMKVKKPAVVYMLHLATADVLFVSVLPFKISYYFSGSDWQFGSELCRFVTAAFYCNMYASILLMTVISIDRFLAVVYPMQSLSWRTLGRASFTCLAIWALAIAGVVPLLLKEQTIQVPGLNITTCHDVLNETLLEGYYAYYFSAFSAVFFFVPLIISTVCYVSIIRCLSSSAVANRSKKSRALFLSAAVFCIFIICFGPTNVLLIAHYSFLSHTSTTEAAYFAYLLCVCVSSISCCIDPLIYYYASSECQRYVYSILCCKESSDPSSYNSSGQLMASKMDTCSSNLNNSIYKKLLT
Outline: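 Adherent EA.hy926 endothelial cells in 96-well plates; intracellular Ca2+ mobilization triggered by PAR1 tethered-ligand peptide TFLLRN-NH2 (5 µM). Single-point screen: test compound at 10 µM, % inhibition from n = 4 wells unless noted, with SEM. IC50: 3 wells per concentration, curves fitted by 4-variable non-linear regression. Summary IC50 is the average of independent assays. Selectivity run used agonist at 3.16 µM.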

PAR2 = target: T2, PAR2 (Homo sapiens, UniProt P55085); assay: PAR2; format: cell-based; conditions: parmodulins 10 μM, vorapaxar 0.316 μM; SLIGKV-NH2 3.16 μM
T2 sequence (P55085 26-397): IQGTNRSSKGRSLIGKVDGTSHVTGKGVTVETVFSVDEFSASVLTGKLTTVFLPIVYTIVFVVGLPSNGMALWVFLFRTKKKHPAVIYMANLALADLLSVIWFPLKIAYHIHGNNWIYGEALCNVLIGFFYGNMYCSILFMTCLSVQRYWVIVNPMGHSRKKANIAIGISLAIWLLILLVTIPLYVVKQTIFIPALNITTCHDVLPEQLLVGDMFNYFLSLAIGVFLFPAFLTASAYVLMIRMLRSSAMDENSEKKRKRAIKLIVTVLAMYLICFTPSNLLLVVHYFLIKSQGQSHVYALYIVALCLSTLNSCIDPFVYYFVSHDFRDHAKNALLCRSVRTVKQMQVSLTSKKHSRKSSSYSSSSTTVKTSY
Outline: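 Intracellular Ca2+ mobilization assay in EA.hy926 endothelial cells. Cells were pretreated with test compound (10 µM) or reference antagonist (0.316 µM), then stimulated with PAR2 agonist SLIGKV-NH2 (3.16 µM). A parallel run stimulated with PAR1 agonist TFLLRN-NH2 at 3.16 µM.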

PAR1 [2] = target: T1, PAR1; format: cell-based; conditions: increasing concentrations of antagonist
Outline: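 EA.hy926 endothelial cells; Ca2+ mobilization concentration-response curves for PAR1 agonist TFLLRN-NH2 were recorded at several increasing concentrations of test compound. Agonist efficacy was compared across antagonist levels.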

human washed platelets = assay: human platelet aggregation assay; format: cell-based; conditions: parmodulin 10 μM, SFLLRN-NH2 1.5 μM
Outline: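 Washed human platelets were incubated with test compound (10 µM), then stimulated with PAR1/2 agonist SFLLRN-NH2 (1.5 µM). Aggregation traces were recorded against DMSO vehicle control traces.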

tissue factor (TF) mRNA = assay: qPCR assay of TNF-α induced tissue factor expression in HUVEC; format: cell-based, human; conditions: 10 μM, TNF-α 25 ng/mL added at 1 h, mRNA at 4 h
Outline: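 HUVEC were treated with test compound (10 µM) at t = 0 and TNF-α (25 ng/mL) at t = 1 h. Tissue factor mRNA was quantified by qPCR at t = 4 h, n = 3. Analysis by one-way ANOVA with Bonferroni multiple-comparisons test.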

hepG2 cells = assay: cytotoxicity in hepG2 cells; format: cell-based; conditions: human hepG2 cells
[3] = target: SERT (serotonin transporter) (Homo sapiens, UniProt P31645); assay: PDSP radioligand binding, SERT; conditions: read-out: mean % inhibition of binding, SERT
Sequence of SERT (serotonin transporter) (P31645 whole entry, species assumed): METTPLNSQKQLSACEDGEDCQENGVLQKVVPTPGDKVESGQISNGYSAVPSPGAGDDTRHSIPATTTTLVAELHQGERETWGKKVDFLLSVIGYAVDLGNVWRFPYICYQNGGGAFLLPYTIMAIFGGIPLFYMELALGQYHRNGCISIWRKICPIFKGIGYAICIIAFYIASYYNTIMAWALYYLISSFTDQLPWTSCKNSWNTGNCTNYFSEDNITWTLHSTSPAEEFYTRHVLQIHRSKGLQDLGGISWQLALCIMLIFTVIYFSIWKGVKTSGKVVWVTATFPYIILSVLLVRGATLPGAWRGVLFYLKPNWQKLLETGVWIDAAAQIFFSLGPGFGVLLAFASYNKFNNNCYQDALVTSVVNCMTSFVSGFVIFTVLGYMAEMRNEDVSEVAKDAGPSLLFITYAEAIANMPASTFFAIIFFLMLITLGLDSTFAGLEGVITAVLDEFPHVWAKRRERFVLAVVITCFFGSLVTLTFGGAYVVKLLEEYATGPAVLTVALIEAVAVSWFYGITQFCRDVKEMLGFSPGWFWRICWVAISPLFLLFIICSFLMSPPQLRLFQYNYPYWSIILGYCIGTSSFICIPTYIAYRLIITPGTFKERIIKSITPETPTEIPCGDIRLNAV

[4] = target: 5HT-5A (5-hydroxytryptamine receptor) (Homo sapiens, UniProt P47898); assay: PDSP radioligand binding, 5HT-5A; conditions: read-out: mean % inhibition of binding, 5HT-5A
Sequence of 5HT-5A (5-hydroxytryptamine receptor) (P47898 whole entry, species assumed): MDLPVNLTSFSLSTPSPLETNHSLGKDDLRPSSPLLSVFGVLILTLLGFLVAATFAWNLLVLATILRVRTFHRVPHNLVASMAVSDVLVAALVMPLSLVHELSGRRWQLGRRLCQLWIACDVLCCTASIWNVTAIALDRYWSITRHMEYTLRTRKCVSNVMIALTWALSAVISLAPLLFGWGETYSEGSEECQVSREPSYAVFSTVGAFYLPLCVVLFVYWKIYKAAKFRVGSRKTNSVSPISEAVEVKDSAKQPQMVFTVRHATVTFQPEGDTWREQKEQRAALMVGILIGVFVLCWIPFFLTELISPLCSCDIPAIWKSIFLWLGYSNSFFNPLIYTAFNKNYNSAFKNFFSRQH

PAR1 [5] = target: T1, PAR1; conditions: cited from earlier work
platelets = conditions: cited from earlier work
[6] = after 5 h; cited from earlier work
[7] = cited from earlier work
[8] = human liver microsome stability; format: in vitro ADME; conditions: 1 h

O=C(Nc1cccc(NC(=O)c2ccccc2Br)c1)c1cnco1 [NRD-21, N-[3-(2-bromobenzamido)phenyl]-1,3-oxazole-5-carboxamide]
activity in the iCa2+ assay (in words) (PAR1 [1]; listed as 38): very good inhibition; also recorded: much better efficacy than 39
PAR2 activity? (PAR2): None observed
effect on the efficacy of the PAR1 agonist TFLLRN-NH2 (PAR1 [2]): reduction in efficacy
inhibition of platelet aggregation (human washed platelets): Complete inhibition
effect on TNF-α induced TF expression (mRNA) (tissue factor (TF) mRNA): below baseline levels
Cytotoxicity (CC50) (hepG2 cells): no measurable toxicity
inhibition at 10 µM [3]: -44%
inhibition at 10 µM [4]: -31%

CCCCNc1cccc(NC(=O)c2ccccc2Br)c1 [compound 5]
activity in the iCa2+ assay (in words) (PAR1 [5]; as previously reported): very good activity

CC(C)CC(=O)Nc1cccc(NC(=O)c2ccccc2Br)c1 [compound 2]
activity in the endothelial iCa2+ assay (in words) (PAR1 [5]; EA.hy926 cells): mediocre inhibition
inhibition in the platelet P-selectin assay (in words) (platelets): equipotent to ML161
stability in mouse plasma, % remaining [6]: 65%
solubility in water with 1% DMSO [7]: 9 µM

CCCC(=O)Nc1cccc(NC(=O)c2ccccc2Br)c1 [ML161]
PAR2 activity? (PAR2): None observed
Microsomal stability [8]: 99% (1 h, human)
inhibition of platelet aggregation (human washed platelets): Complete inhibition
effect on TNF-α induced TF expression (mRNA) (tissue factor (TF) mRNA): blocked the ~3-fold increase in TF expression
inhibition at 10 µM [3]: -44%
stability in mouse plasma, % remaining [6]: 2%

CCCNCc1cccc(NC(=O)c2ccccc2Br)c1 [compound 28]
activity in the iCa2+ assay (in words) (PAR1 [1]): steep drop in efficacy

O=C(Nc1cccc(NC(=O)C2CCCO2)c1)c1ccccc1Br (centres unmarked) [compound 36]
activity in the iCa2+ assay (in words) (PAR1 [1]): only modest inhibition

O=C(Nc1cccc(N2CCCC2)c1)c1ccccc1Br [compound 30]
activity in the iCa2+ assay (in words) (PAR1 [1]): evidence of activation

CCC(=O)Nc1cccc(NC(=O)c2ccccc2Br)c1 [compound 8]
activity in the iCa2+ assay (in words) (PAR1 [1]): decreased activity

O=C(Nc1cccc(NC(=O)c2ccccc2Br)c1)c1cocn1 [compound 39]
activity in the iCa2+ assay (in words) (PAR1 [1]): very good inhibition
inhibition of PAR1 (PAR1 [1]; selectivity study: parmodulin 10 μM, TFLLRN-NH2 3.16 μM): less than 75%

C#CCCC(=O)Nc1cccc(NC(=O)c2ccccc2Br)c1 [compound 11]
activity in the iCa2+ assay (in words) (PAR1 [1]): decreased efficacy and/or potency

CCCN(CCC)c1cccc(NC(=O)c2ccccc2Br)c1 [compound 26]
activity in the iCa2+ assay (in words) (PAR1 [1]): weak activity

O=C(Nc1cccc(NC(=O)C2CCOC2)c1)c1ccccc1Br (centres unmarked) [compound 37]
activity in the iCa2+ assay (in words) (PAR1 [1]): only modest inhibition

CN(C)CC(=O)Nc1cccc(NC(=O)c2ccccc2Br)c1 [compound 25]
activity in the iCa2+ assay (in words) (PAR1 [1]): complete loss of activity

CCCCOc1cccc(NC(=O)c2ccccc2Br)c1 [compound 24]
activity in the iCa2+ assay (in words) (PAR1 [1]): moderate activity

O=C(Nc1cccc(NC(=O)C2CCCC2)c1)c1ccccc1Br [compound 3]
activity in the iCa2+ assay (in words) (PAR1 [1]): moderate inhibition

CCCCC(=O)Nc1cccc(NC(=O)c2ccccc2Br)c1 [compound 10]
activity in the iCa2+ assay (in words) (PAR1 [1]): decreased efficacy and/or potency

COCCNc1cccc(NC(=O)c2ccccc2Br)c1 [compound 27]
activity in the iCa2+ assay (in words) (PAR1 [1]): weak activity

O=C(Nc1cccc(NC2CCCC2)c1)c1ccccc1Br [compound 29]
activity in the iCa2+ assay (in words) (PAR1 [1]): evidence of activation

CCC(C)C(=O)Nc1cccc(NC(=O)c2ccccc2Br)c1 (centres unmarked) [compound 7]
activity in the iCa2+ assay (in words) (PAR1 [1]): weak efficacy
